pIC50: −log10 of the molar value.
Columns and labels:
[1] = Lipophilicity, log P of the compound; format: physicochemical; conditions: octanol/water; read-out: logP
[2] = target: DNA gyrase subunit A/DNA gyrase subunit B (Mycobacterium tuberculosis (strain ATCC 25618 / H37Rv), UniProt P9WG45+P9WG47); assay: Inhibition of Mycobacterium tuberculosis DNA gyrase supercoiling activity using relaxed pBR322 as substrate after 30 mins by agarose gel electrophoresis; format: protein-complex assay
Mus musculus [3] = assay: Acute toxicity in Swiss albino mouse assessed as effect on WBC count at 5 mg/kg, po after 7 days (reference value: 7.47 +/- 1.61 10^3/mm3); format: organism-based; conditions: in vivo, 168 h
Mus musculus [4] = assay: Acute toxicity in Swiss albino mouse assessed as effect on ALKP levels at 5 mg/kg, po after 7 days (reference value: 219.20 +/- 5.9 U/L); format: organism-based; conditions: in vivo, 168 h
Mus musculus [5] = assay: Acute toxicity in Swiss albino mouse assessed as effect on cholesterol levels at 5 mg/kg, po after 7 days (reference value: 89.73 +/- 10.76 mg/dL); format: organism-based; conditions: in vivo, 168 h
Mus musculus [6] = assay: Acute toxicity in Swiss albino mouse assessed as effect on albumin levels at 5 mg/kg, po after 7 days (reference value: 3.53 +/- 0.35 mg/dL); format: organism-based; conditions: in vivo, 168 h
Mus musculus [7] = assay: Acute toxicity in Swiss albino mouse assessed as effect on serum protein levels at 5 mg/kg, po after 7 days (reference value: 0.10 +/- 0.004 mg/mL); format: organism-based; conditions: in vivo, 168 h
Mus musculus [8] = assay: Acute toxicity in Swiss albino mouse assessed as effect on MDA levels per mg of tissue protein at 5 mg/kg, po after 7 days (reference value: 0.24 +/- 0.05 nmol); format: organism-based; conditions: in vivo, 168 h
Mus musculus [9] = assay: Acute toxicity in Swiss albino mouse assessed as effect on GSH levels per mg of tissue protein at 5 mg/kg, po after 7 days (reference value: 17.64 +/- 1.03 micromol); format: organism-based; conditions: in vivo, 168 h
Mus musculus [10] = assay: Acute toxicity in Swiss albino mouse assessed as effect on SGPT levels at 50 mg/kg, po after 7 days (reference value: 16.08 +/- 1.38 U/L); format: organism-based; conditions: in vivo, 168 h
Mus musculus [11] = assay: Acute toxicity in Swiss albino mouse assessed as effect on SGOT levels at 50 mg/kg, po after 7 days (reference value: 15.11 +/- 1.25 U/L); format: organism-based; conditions: in vivo, 168 h
Mus musculus [12] = assay: Acute toxicity in Swiss albino mouse assessed as effect on cholesterol levels at 50 mg/kg, po after 7 days (reference value: 89.73 +/- 10.76 mg/dL); format: organism-based; conditions: in vivo, 168 h
Mus musculus [13] = assay: Acute toxicity in Swiss albino mouse assessed as effect on triglyceride levels at 50 mg/kg, po after 7 days (reference value: 45.21 +/- 2.95 mg/dL); format: organism-based; conditions: in vivo, 168 h
Mus musculus [14] = assay: Acute toxicity in Swiss albino mouse assessed as effect on GSH levels per mg of tissue protein at 50 mg/kg, po after 7 days (reference value: 17.64 +/- 1.03 micromol); format: organism-based; conditions: in vivo, 168 h
Mus musculus [15] = assay: Acute toxicity in Swiss albino mouse assessed as effect on body weight at 300 mg/kg, po after 7 days (reference value: 28.25 +/- 0.54 g); format: organism-based; conditions: in vivo, 168 h
Mus musculus [16] = assay: Acute toxicity in Swiss albino mouse assessed as effect on WBC count at 300 mg/kg, po after 7 days (reference value: 7.47 +/- 1.61 10^3/mm3); format: organism-based; conditions: in vivo, 168 h
Mus musculus [17] = assay: Acute toxicity in Swiss albino mouse assessed as effect on SGOT levels at 300 mg/kg, po after 7 days (reference value: 15.11 +/- 1.25 U/L); format: organism-based; conditions: in vivo, 168 h
Mus musculus [18] = assay: Acute toxicity in Swiss albino mouse assessed as effect on ALKP levels at 300 mg/kg, po after 7 days (reference value: 219.20 +/- 5.9 U/L); format: organism-based; conditions: in vivo, 168 h
Mus musculus [19] = assay: Acute toxicity in Swiss albino mouse assessed as effect on haemoglobin levels at 300 mg/kg, po after 7 days (reference value: 12.29 +/- 0.53 g/dL); format: organism-based; conditions: in vivo, 168 h
Mus musculus [20] = assay: Acute toxicity in Swiss albino mouse assessed as effect on albumin levels at 300 mg/kg, po after 7 days (reference value: 3.53 +/- 0.35 mg/dL); format: organism-based; conditions: in vivo, 168 h
Mus musculus [21] = assay: Acute toxicity in Swiss albino mouse assessed as effect on GSH levels per mg of tissue protein at 300 mg/kg, po after 7 days (reference value: 17.64 +/- 1.03 micromol); format: organism-based; conditions: in vivo, 168 h
Mus musculus [22] = assay: Acute toxicity in Swiss albino mouse assessed as effect on RBC count at 1000 mg/kg, po after 7 days (reference value: 7.61 +/- 0.54 10^6/mm3); format: organism-based; conditions: in vivo, 168 h
Mus musculus [23] = assay: Acute toxicity in Swiss albino mouse assessed as effect on SGPT levels at 1000 mg/kg, po after 7 days (reference value: 16.08 +/- 1.38 U/L); format: organism-based; conditions: in vivo, 168 h
Mus musculus [24] = assay: Acute toxicity in Swiss albino mouse assessed as effect on ALKP levels at 1000 mg/kg, po after 7 days (reference value: 219.20 +/- 5.9 U/L); format: organism-based; conditions: in vivo, 168 h
Mus musculus [25] = assay: Acute toxicity in Swiss albino mouse assessed as effect on cholesterol levels at 1000 mg/kg, po after 7 days (reference value: 89.73 +/- 10.76 mg/dL); format: organism-based; conditions: in vivo, 168 h
Mus musculus [26] = assay: Acute toxicity in Swiss albino mouse assessed as effect on triglyceride levels at 1000 mg/kg, po after 7 days (reference value: 45.21 +/- 2.95 mg/dL); format: organism-based; conditions: in vivo, 168 h
Mus musculus [27] = assay: Acute toxicity in Swiss albino mouse assessed as effect on tissue protein levels at 1000 mg/kg, po after 7 days (reference value: 0.06 +/- 0.004 mg/mL); format: organism-based; conditions: in vivo, 168 h
Mus musculus [28] = assay: Acute toxicity in Swiss albino mouse assessed as effect on MDA levels per mg of tissue protein at 1000 mg/kg, po after 7 days (reference value: 0.24 +/- 0.05 nmol); format: organism-based; conditions: in vivo, 168 h
Mus musculus [29] = assay: Acute toxicity in Swiss albino mouse assessed as effect on absolute lung weight at 5 to 1000 mg/kg, po after 7 days; format: organism-based; conditions: in vivo, 168 h
In short: (§1)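 Single acute oral dose of 5, 50, 300 or 1000 mg/kg body weight, with an untreated control group; n=6 mice per group. Animals observed for 7 days for morbidity, mortality, behaviour and body weight. At the end, blood and serum were analysed, and organs were examined grossly with absolute and relative weights. Data are mean±SE; P<0.05 was taken as significant versus control and the lower-dose groups.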

Mus musculus [30] = assay: Acute toxicity in Swiss albino mouse assessed as effect on absolute kidney weight at 5 to 1000 mg/kg, po after 7 days; format: organism-based; conditions: in vivo, 168 h; in short: as §1
Mus musculus [31] = assay: Acute toxicity in Swiss albino mouse assessed as effect on absolute heart weight at 5 to 1000 mg/kg, po after 7 days; format: organism-based; conditions: in vivo, 168 h; in short: as §1
Mus musculus [32] = assay: Acute toxicity in Swiss albino mouse assessed as effect on relative liver weight at 5 to 300 mg/kg, po after 7 days; format: organism-based; conditions: in vivo, 168 h; in short: as §1
Mus musculus [33] = assay: Acute toxicity in Swiss albino mouse assessed as effect on relative kidney weight at 5 to 1000 mg/kg, po after 7 days; format: organism-based; conditions: in vivo, 168 h; in short: as §1
Mus musculus [34] = assay: Acute toxicity in Swiss albino mouse assessed as effect on relative heart weight at 5 to 1000 mg/kg, po after 7 days; format: organism-based; conditions: in vivo, 168 h; in short: as §1

Chain of DNA gyrase subunit A/DNA gyrase subunit B (P9WG45 whole entry): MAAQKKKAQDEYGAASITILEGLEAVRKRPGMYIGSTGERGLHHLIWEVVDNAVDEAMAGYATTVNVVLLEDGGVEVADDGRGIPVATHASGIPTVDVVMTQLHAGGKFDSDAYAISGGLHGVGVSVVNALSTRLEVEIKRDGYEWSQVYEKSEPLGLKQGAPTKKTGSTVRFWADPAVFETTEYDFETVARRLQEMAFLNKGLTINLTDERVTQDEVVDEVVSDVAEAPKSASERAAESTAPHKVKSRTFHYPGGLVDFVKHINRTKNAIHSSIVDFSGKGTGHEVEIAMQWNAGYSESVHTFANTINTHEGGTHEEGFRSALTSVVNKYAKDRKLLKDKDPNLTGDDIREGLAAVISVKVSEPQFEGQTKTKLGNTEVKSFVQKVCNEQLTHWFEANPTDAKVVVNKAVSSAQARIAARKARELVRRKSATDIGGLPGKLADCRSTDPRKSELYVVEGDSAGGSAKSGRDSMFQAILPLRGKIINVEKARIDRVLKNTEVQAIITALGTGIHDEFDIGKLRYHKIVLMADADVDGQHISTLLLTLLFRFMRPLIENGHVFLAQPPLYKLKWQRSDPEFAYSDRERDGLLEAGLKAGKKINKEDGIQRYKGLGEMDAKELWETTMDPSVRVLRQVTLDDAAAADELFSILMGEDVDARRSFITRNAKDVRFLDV
Chain of DNA gyrase subunit A/DNA gyrase subunit B (P9WG47 whole entry): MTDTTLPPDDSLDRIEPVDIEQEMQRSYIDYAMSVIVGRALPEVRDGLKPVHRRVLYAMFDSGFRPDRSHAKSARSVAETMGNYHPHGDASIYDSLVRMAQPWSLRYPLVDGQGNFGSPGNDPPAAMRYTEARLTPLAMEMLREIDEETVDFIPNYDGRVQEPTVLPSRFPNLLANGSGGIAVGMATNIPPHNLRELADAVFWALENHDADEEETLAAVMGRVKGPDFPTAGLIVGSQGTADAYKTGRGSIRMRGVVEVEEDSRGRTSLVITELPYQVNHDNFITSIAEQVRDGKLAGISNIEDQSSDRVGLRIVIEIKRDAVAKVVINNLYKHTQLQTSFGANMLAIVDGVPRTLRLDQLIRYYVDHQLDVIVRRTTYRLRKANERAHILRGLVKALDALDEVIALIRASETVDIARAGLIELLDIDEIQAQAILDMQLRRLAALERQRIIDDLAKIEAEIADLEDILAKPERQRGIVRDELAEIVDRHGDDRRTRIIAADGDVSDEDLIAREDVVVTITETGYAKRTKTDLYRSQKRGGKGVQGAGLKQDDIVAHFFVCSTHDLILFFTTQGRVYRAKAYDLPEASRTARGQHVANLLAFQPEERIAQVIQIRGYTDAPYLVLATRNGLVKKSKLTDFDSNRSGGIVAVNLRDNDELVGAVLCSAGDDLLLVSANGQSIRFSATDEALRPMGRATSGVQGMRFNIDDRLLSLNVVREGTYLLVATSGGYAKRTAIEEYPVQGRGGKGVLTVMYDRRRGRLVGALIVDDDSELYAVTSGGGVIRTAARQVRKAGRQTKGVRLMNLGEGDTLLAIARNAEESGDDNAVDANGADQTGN

For COc1ccc2c(c1)nc(-c1ccccc1OC)n2Cc1ccccc1OC, which logP [1] is on record?
Its logP is 4.45.

What about the pIC50 [2] of the same compound?
Its pIC50 is 3.45.

And the Activity (Mus musculus [3])?
Its Activity is 7.72 10^3/mm3.

And the Activity (Mus musculus [4])?
The Activity was 172.1 U/L.

And the Activity (Mus musculus [5])?
The Activity was 91.48 mg/dL.

And the Activity (Mus musculus [6])?
The Activity was 3.81 mg/dL.

What about the Activity (Mus musculus [7]) of the same compound?
The Activity was 0.09 mg/mL.

What about the Activity (Mus musculus [8]) of the same compound?
Its Activity is 0.26 nmol.

And the Activity (Mus musculus [9])?
The Activity was 15.6 µmol.

And the Activity (Mus musculus [10])?
Its Activity is 15.98 U/L.

What about the Activity (Mus musculus [11]) of the same compound?
Its Activity is 11.5 U/L.

And the Activity (Mus musculus [12])?
Its Activity is 85.13 mg/dL.

And the Activity (Mus musculus [13])?
The Activity was 41.98 mg/dL.

What about the Activity (Mus musculus [14]) of the same compound?
The Activity was 17.1 µmol.

What about the Activity (Mus musculus [15]) of the same compound?
The Activity was 25.47 g.

And the Activity (Mus musculus [16])?
The Activity was 5.67 10^3/mm3.

What about the Activity (Mus musculus [17]) of the same compound?
Its Activity is 11.11 U/L.

And the Activity (Mus musculus [18])?
The Activity was 169.24 U/L.

What about the Activity (Mus musculus [19]) of the same compound?
Its Activity is 11.51 g/dL.

And the Activity (Mus musculus [20])?
Its Activity is 3.79 mg/dL.

And the Activity (Mus musculus [21])?
The Activity was 19.37 µmol.

And the Activity (Mus musculus [22])?
The Activity was 7.33 10^6/mm3.

And the Activity (Mus musculus [23])?
The Activity was 11.72 U/L.

And the Activity (Mus musculus [24])?
The Activity was 118.06 U/L.

What about the Activity (Mus musculus [25]) of the same compound?
Its Activity is 115.43 mg/dL.

What about the Activity (Mus musculus [26]) of the same compound?
The Activity was 57.01 mg/dL.

What about the Activity (Mus musculus [27]) of the same compound?
Its Activity is 0.05 mg/mL.

And the Activity (Mus musculus [28])?
Its Activity is 0.71 nmol.

And the Activity (Mus musculus [29])?
Its Activity is “Non-Toxic”.

What about the Activity (Mus musculus [30]) of the same compound?
Its Activity is “Non-Toxic”.

What about the Activity (Mus musculus [31]) of the same compound?
Its Activity is “Non-Toxic”.

And the Activity (Mus musculus [32])?
Its Activity is “Non-Toxic”.

And the Activity (Mus musculus [33])?
The Activity was “Non-Toxic”.

What about the Activity (Mus musculus [34]) of the same compound?
Its Activity is “Non-Toxic”.
